Data as given in ChEMBL document CHEMBL1146278, “Design and synthesis of substrate-mimic inhibitors of mycothiol-S-conjugate amidase from Mycobacterium tuberculosis” (Bioorg Med Chem Lett, 2007).

These compounds were tested against T1, Mycothiol S-conjugate amidase (Mycobacterium tuberculosis) (UniProt P9WJN1) (assay: Inhibition of Mycobacterium tuberculosis MCA at 50 uM).
T1 sequence (whole entry): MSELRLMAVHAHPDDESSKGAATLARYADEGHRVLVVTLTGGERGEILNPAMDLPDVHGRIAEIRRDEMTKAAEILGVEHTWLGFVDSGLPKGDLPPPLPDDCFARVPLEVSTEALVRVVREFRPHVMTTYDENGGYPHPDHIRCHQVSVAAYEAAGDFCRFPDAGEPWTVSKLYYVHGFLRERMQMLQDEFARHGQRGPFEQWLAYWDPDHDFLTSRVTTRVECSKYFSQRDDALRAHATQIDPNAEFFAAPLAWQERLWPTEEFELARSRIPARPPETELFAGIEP
Method in brief: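 Recombinant MCA was assayed by fluorescence-detected HPLC, with mycothiol bimane (MSmB) or its cyclohexyl thioglycoside analog as substrate. Inhibitors were screened at 100 and 50 μM, and the reported values are at a final 50 μM. Each value is the mean of two experiments. Below 10% inhibition was scored as no inhibition.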

| SMILES | inhibition |
| --- | --- |
| Cc1onc(-c2c(F)cccc2Cl)c1C(=O)N[C@H]1[C@@H](O[C@@H]2C[C@](O)(CO)C[C@@H](O)[C@H]2O)O[C@H](CO)[C@@H](O)[C@@H]1O | < 10% |
| O=C(N[C@H]1[C@@H](O[C@@H]2C[C@](O)(CO)C[C@@H](O)[C@H]2O)O[C@H](CO)[C@@H](O)[C@@H]1O)c1ccc2ccsc2c1 | < 10% |
| O=C(N[C@H]1[C@@H](O[C@@H]2C[C@](O)(CO)C[C@@H](O)[C@H]2O)O[C@H](CO)[C@@H](O)[C@@H]1O)c1cccnc1Sc1ccc(Cl)cc1 | 10% |
| CC(C)S(=O)(=O)c1csc(C(=O)N[C@H]2[C@@H](O[C@@H]3C[C@](O)(CO)C[C@@H](O)[C@H]3O)O[C@H](CO)[C@@H](O)[C@@H]2O)c1Cl | 11% |
| CCCSc1cc(C(=O)N[C@H]2[C@@H](O[C@@H]3C[C@](O)(CO)C[C@@H](O)[C@H]3O)O[C@H](CO)[C@@H](O)[C@@H]2O)ccn1 | 15% |
| O=C(N[C@H]1[C@@H](O[C@@H]2C[C@](O)(CO)C[C@@H](O)[C@H]2O)O[C@H](CO)[C@@H](O)[C@@H]1O)c1cccs1 | 13% |
| O=C(N[C@H]1[C@@H](O[C@@H]2C[C@](O)(CO)C[C@@H](O)[C@H]2O)O[C@H](CO)[C@@H](O)[C@@H]1O)c1ccncc1 | 46% |
| O=C(N[C@H]1[C@@H](O[C@@H]2C[C@](O)(CO)C[C@@H](O)[C@H]2O)O[C@H](CO)[C@@H](O)[C@@H]1O)c1ccco1 | 15% |
| O=C(N[C@H]1[C@@H](O[C@@H]2C[C@](O)(CO)C[C@@H](O)[C@H]2O)O[C@H](CO)[C@@H](O)[C@@H]1O)c1ccc2ccccc2c1 | 13% |
| O=C(N[C@H]1[C@@H](O[C@@H]2C[C@](O)(CO)C[C@@H](O)[C@H]2O)O[C@H](CO)[C@@H](O)[C@@H]1O)c1ccc([N+](=O)[O-])cc1 | 15% |
| CN(C)c1ccc(C(=O)N[C@H]2[C@@H](O[C@@H]3C[C@](O)(CO)C[C@@H](O)[C@H]3O)O[C@H](CO)[C@@H](O)[C@@H]2O)cc1 | 44% |
| O=C(N[C@H]1[C@@H](O[C@@H]2C[C@](O)(CO)C[C@@H](O)[C@H]2O)O[C@H](CO)[C@@H](O)[C@@H]1O)c1ccc(C(F)(F)F)cc1 | 16% |
| O=C(N[C@H]1[C@@H](O[C@@H]2C[C@](O)(CO)C[C@@H](O)[C@H]2O)O[C@H](CO)[C@@H](O)[C@@H]1O)C1CC1 | 13% |
| CCCc1c(C(=O)N[C@H]2[C@@H](O[C@@H]3C[C@](O)(CO)C[C@@H](O)[C@H]3O)O[C@H](CO)[C@@H](O)[C@@H]2O)cnn1-c1cc(Cl)cc(Cl)c1 | 26% |
